# Only a selection was taken, and hits are over-represented in it overall.
# bCat KO growth: beta-catenin-lacking colon tumor cell growth suppression. HCT116 beta-catenin knockout viability, CellTiter-Glo, 60 h; active compounds read low. viability, % at 10 µM. hit rate 1.5% among 140,000. AID 818;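 active means viability at or under a set limit, the compound median less 4 SD, cut at about 6% in these data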
# H69AR inhibit: blocks growth of human H69AR lung tumor cells. H69AR lung tumor viability, ATP luminescence, 72 h; active compounds read low. viability, % at 10 µM. hit rate 6% among 85,000. AID 598;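 active means viability at or below 40%; inactive means viability above 40%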;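 further: multidrug resistant small cell line overexpressing MRP-1 efflux transporter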
# Lung fibro prol: blocks proliferation of human lung fibroblasts; LL 47 human lung fibroblast viability, ATP luminescence; active compounds read low; hit rate 1.1% among 85,000; viability, % at 10 µM; AID 719;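 active means viability at or below 50% in the single dose screen; inactive means viability above 50%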;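 further: compound exposure lasted 72 h before the ATP readout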
#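 Benchmarks: Cell-only wells, no compound | Test system: LL 47 human lung fibroblasts, passage 12 or lower | Input: 1,150 cells/well | Measured by: CellTiter-Glo luminescence measuring cellular ATP | Medium: IMEM, 15% FBS supplement | Schedule: Overnight attachment after seeding, then 72 h compound exposure at 37 °C | Doses: Compound addition at 0.1% DMSO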
# HCT116 PTEN-null: growth suppressors of cells with PTEN tumor suppressor deletion; viability, % at 10 µM; hit rate 1.2% among 140,000; HCT116 PTEN-null viability, CellTiter-Glo, 60 h; active compounds read low;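 active means viability at or below a set limit, 4 SD under the median of all tested compounds, cut at about 3.7% in these data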;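 further: PTEN knockout HCT116 line with beta catenin targeted HCT116 as companion control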
# HUVEC prolif 384: blocks proliferation of human endothelial cells | hit rate 1.1% among 86,000 | viability, % at 10 µM (by protocol) | HUVEC proliferation, CellTiter-Glo luminescence, 72 h; active compounds read low | AID 648;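 active means viability at or below 30%; inactive means viability above 30%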
# PTK2B oligo ant: antagonists of human Pyk2 oligomerization. z-score (the deposit names both 25 µM and 10 µM). hit rate 0.83% among 99,000. Q14289. Q293 cells, Pyk2 FERM NanoBiT luminescence; active compounds read low;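 active means Z-score of -3 or lower, scaled per plate to the spread of control and sample wells; inactive means z-score above -3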;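 further: negative z-score means lost luminescence so less FERM oligomerization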
# Target sequence (Q14289 whole entry, looked up): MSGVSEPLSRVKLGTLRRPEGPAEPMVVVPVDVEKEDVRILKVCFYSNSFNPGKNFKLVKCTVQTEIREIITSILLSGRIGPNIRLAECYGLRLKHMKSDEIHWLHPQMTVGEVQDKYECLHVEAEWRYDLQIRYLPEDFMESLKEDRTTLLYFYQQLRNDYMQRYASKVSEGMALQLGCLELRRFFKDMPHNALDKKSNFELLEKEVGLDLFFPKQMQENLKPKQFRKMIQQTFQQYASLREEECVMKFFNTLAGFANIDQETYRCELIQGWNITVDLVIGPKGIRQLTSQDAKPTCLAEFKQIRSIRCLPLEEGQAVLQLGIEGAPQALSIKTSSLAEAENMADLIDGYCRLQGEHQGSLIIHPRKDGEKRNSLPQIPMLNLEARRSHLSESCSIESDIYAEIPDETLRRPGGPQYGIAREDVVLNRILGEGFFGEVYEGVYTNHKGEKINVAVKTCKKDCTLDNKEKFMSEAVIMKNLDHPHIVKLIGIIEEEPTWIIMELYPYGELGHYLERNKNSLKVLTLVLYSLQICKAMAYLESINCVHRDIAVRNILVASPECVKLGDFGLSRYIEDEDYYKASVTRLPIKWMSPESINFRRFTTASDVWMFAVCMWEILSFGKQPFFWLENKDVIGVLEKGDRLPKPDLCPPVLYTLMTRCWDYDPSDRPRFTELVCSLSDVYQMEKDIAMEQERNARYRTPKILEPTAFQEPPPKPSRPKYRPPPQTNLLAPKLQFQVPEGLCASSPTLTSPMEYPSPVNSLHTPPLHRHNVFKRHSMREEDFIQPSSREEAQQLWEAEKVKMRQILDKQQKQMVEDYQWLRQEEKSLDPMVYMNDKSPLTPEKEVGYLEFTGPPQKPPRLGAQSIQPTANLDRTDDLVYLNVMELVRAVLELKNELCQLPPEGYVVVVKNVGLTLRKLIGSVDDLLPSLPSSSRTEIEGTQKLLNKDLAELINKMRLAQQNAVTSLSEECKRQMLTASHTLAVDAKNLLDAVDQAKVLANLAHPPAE
# Numbers stand for hits; 0 = inactive; - = not tested or not shown.
SMILES,bCat KO growth,H69AR inhibit,Lung fibro prol,HCT116 PTEN-null,HUVEC prolif 384,PTK2B oligo ant
CCOc1cc(OCC)cc(C(=O)Nc2cccc(C(C)=O)c2)c1,0,-,-,0,-,-
Cc1ccc(-c2nnc(-c3ccc(NC(=O)c4ccco4)cc3)o2)cc1,0,37,0,0,0,0
COc1cccc(CN2C(=O)C3CCCN3c3ccc(S(=O)(=O)N4CCOCC4)cc32)c1 (stereo unspecified),0,-,-,0,-,-
C=CCNC(=O)CC(=O)N/N=C/c1cccc(C)c1,0,-,-,0,-,-
CN(C(=O)CSc1nc(-c2ccccc2)cn1N)C(c1ccccc1)c1ccccc1,0,0,0,0,0,0
CCCCCCn1c(SCC(=O)Nc2cc(C)on2)nc2ccccc2c1=O,0,7.0,0,0,0,0
COc1ccc(NS(=O)(=O)c2cc(C)ccc2NC(=O)c2cc(C)oc2C)cc1,0,29,0,0,0,0
COc1cc(SC#N)ccc1N=Cc1c(C)[nH]n(-c2ccc(C)c(C)c2)c1=O,0.8,-,-,0.3,-,0
COc1ccc(C2NC(=O)N(C)C3=C2C(=O)CC(C)(C)C3)cc1OC (stereo unspecified),0,-,-,0,-,-
CCCn1c(C(C)NC(=O)c2ccccc2)nc2ccccc21 (stereo unspecified),0,-,-,0,-,0
CCOC(=O)c1snc(C(=O)NC2CCCCC2)c1N,0,0,0,0,0,0
CC(C)Oc1ccccc1C1CC(=O)Nc2cc3c(cc21)OCO3 (stereo unspecified),0,19.9,0,0,0,0
CC(C)Cc1nc2oc3c(NCC4CCCO4)ncnc3c2c2c1CCC2 (stereo unspecified),0,33,0,0,0,0
Cc1n(CC(O)COC2CCCCC2)c2ccccc2[n+]1C (stereo unspecified),0,0,0,0,0,0
NC(=O)C1CCN(C2=C(Cl)C(=O)c3ccccc3C2=O)CC1,5.7,-,-,0,-,0
Cc1[nH]nc2c1C1(C(=O)N(Cc3ccc(Cl)cc3)c3ccccc31)C(C#N)=C(N)O2 (stereo unspecified),0,0,0,0,0,0
COc1cccc(C(=O)Nc2cccc(-c3nnc(-c4ccccc4)o3)c2)c1,-,17,-,-,0,-
CCOCCCNC(=O)C1CCN(S(=O)(=O)c2c(C)noc2/C=C\c2ccc(OC)cc2)CC1,-,37,0,-,0,0
O=C1CSC(c2ccccn2)N1c1cccc(Cl)c1 (stereo unspecified),0,0,0,0,0,0
C/C(N)=C(/C#N)C(=O)COC(=O)CCC1CCCC1,0,0,0,0,0,0
CCc1ccc2[nH]c(=O)c(CN(Cc3ccccc3OC)Cc3nnnn3Cc3ccco3)cc2c1,0,12.4,0,0,0,0
O=C(Nc1ccc2nc3n(c(=O)c2c1)CCCC3)c1cc([N+](=O)[O-])ccc1F,2.5,-,-,0,-,-
N#Cc1cc(Oc2cccc3cccnc23)c(-n2nnc3ccccc32)cc1C#N,0,17.8,0,0,0,0
CCc1ccc2c(c1)C(=O)c1ccccc1C2=O,0,-,-,0,-,-
C=CCn1c(O)c(N=NC(=S)Nc2ccc(OC)cc2)c2ccccc21,0,35.0,0,0,0,0
SMILES,bCat KO growth,H69AR inhibit,Lung fibro prol,HCT116 PTEN-null,HUVEC prolif 384,PTK2B oligo ant
CCC(=O)NC(c1ccc([N+](=O)[O-])cc1)c1c(O)ccc2ccccc12 (stereo unspecified),0,-,-,0,-,-3.15
Cn1c(C(=O)N2CCN(Cc3ccc4c(c3)OCO4)CC2)cc2c(=O)n(C)c3ccccc3c21,0,37.7,0,0,0,-
c1ccc(-c2nnc3sc(-c4csc5c4CCCC5)nn23)cc1,0,30.7,0,0,0,0
O=C(CCl)Nc1cc(-c2ccccc2)nn1-c1ccccc1,3.6,1.2,6.8,2.5,14.5,0
Cc1ccc2c(CN3CCN(Cc4ccc5c(c4)OCO5)CC3)cc(=O)oc2c1C,0,0,0,0,0,0
CCOc1ccc(NC(=O)CSCc2cnn(-c3ccccc3)c2-n2cccc2)cc1,0,0,0,0,0,0
COc1ccc(C2=C(CC(=O)O)C(=O)CC2)cc1,0,-,-,0,-,-
Cc1ccc(Cn2ccc(NC(=O)c3cc4nc(-c5ccco5)cc(C(F)(F)F)n4n3)n2)cc1,0,35,0,0,0,0
COc1ccc2nc(NC(=O)c3ccoc3C)sc2c1,0,23,0,0,0,0
Cc1ccc(Cl)cc1N1CCN(Cc2nc3ccsc3c(=O)[nH]2)CC1,0,-,-,0,-,0
CC1CCCC(n2c(=S)[nH]c3ccccc3c2=O)C1C (stereo unspecified),0,21.9,0,0,0,0
O=C(Oc1cccc2cccnc12)c1ccc(Br)o1,0,0,0,0,0,0
FC(F)(F)c1cc(-c2ccc(Cl)cc2)nc(NCc2cccnc2)n1,0,0,0,0,0,-3
COc1ccc([N+](=O)[O-])cc1NC(=S)NC(NC(=O)C(c1ccccc1)c1ccccc1)C(Cl)(Cl)Cl (stereo unspecified),0,-,-,0,-,0
CSc1cc(-c2ccccc2)n(Cc2c(Cl)cccc2Cl)c(=O)c1C#N,0,12,33,0,0,0
O=C(NCc1cccnc1)/C(=C\c1ccc(-c2ccc(Cl)c(Cl)c2)o1)S(=O)(=O)c1ccccc1,1.8,-,-,1.5,-,0
COC(=O)c1cc(OC)c(OC)cc1NC(=O)c1c(-c2ccccc2Cl)noc1C,0,35,-,0,0,0
Cc1cc(C)n(-c2nc(NC(C)C)nc(NC(C)C)n2)n1,0,-,-,0,-,0
Clc1ccc(-c2nc3cnccn3c2Nc2ccc3c(c2)OCO3)cc1,0,25.5,0,0,0,-
CCCNC(=O)c1c(N)n(-c2ccc3c(c2)OCO3)c2nc3ccccc3nc12,0,8.6,7.6,0,0,0
CCOc1ccc(C2C=C(c3ccc(C)cc3)Nc3ncnn32)cc1 (stereo unspecified),0,0,0,0,0,-
CC(=O)Oc1c(C)cc(O)c2ccccc12,0,0.5,0,0,0,-
Cc1onc(-c2c(F)cccc2Cl)c1C(=O)N1CCc2ccccc21,0,30.2,0,0,0,0
CCOc1cccc(C(=O)Nc2cccc(-c3nnc(-c4ccccc4)o3)c2)c1,0,15,0,0,0,-3.6
Cc1cc(C(=O)CSc2nnc(-c3ccccc3)n2-c2ccccc2)c(C)n1-c1ncn[nH]1,0,0,0,0,0,-3.16
CC1(C)COC(c2coc3ccccc3c2=O)OC1,0,-,-,0,-,-
S=C(Nc1ccccc1)Nc1nc2ccccc2n1CCOc1ccccc1,1.6,-,-,1.2,-,0
CC(=O)N1CC=CC1(C)C(=O)O (stereo unspecified),0,-,-,0,-,-
O=C(NCc1cccnc1)c1ccc(Cl)c(Cl)c1,0,0,0,0,0,0
